Measurements: publication PMC4954844 (European Journal of Drug Metabolism and Pharmacokinetics, 2015)
Read-outs that look alike come from different tables or passages of the source.

Tests used:
[1] = PBPK simulation and clearance scaling of LSF to a 70-kg human subject
[2] = Urinary excretion of unchanged LSF in mice; format: in vivo; conditions: 50 mg/kg i.v., within 4 h, unpublished data
Summary of the method: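 Three mice received 50 mg/kg intravenously and were housed in metabolic cages. All urine was collected at 2 and 4 h post-dose with volumes recorded. Unchanged drug was quantified by the chiral HPLC-UV method after validation for murine urine, expressed as percent of dose excreted within 4 h.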

[3] = tested on: human liver microsomes (CYP1A2 and a non-cytochrome P450 enzyme); conditions: biphasic, ref Lee and Slattery [1997]; cited from earlier work
[4] = format: in vivo, male Crl:CD-1 mice
Summary of the method: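 Male Crl:CD-1 mice (8–10 weeks, bred in-house) were fasted overnight with water and dosed at 50 mg/kg into the tail vein. 3–4 per time point were exsanguinated up to 60 min. Serum was clotted at room temperature, then spun. Brain, muscle, kidneys, liver, gut and lungs were homogenized 1:4 w/v in 0.1 M PBS. Samples were stored at −80 °C.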

[5] = ref Nicklasson et al. [2002], cited from earlier work
[6] = tested on: human liver microsomes (CYP3A4, CYP2A6); conditions: biphasic, cited from earlier work
[7] = ref Bursten et al. [1998], cited from earlier work
[8] = Human pharmacokinetic study of LSF; format: in vivo; conditions: plasma, iv, 3 mg/kg
[9] = mice, ref Wyska et al. [2007], cited from earlier work
[10] = mice, final PBPK model estimate
[11] = CYP2A6, ref Shin and Slattery [1998]
[12] = CYP3A4, ref Shin and Slattery [1998]

- in vivo whole liver intrinsic clearance ([1]; calculated from human liver microsome Vmax/KM data and Eq. 11): 1,545.24 ml/min
- plasma hepatic clearance ([1]; calculated from the in vivo intrinsic clearance (Eq. 12)): 477.54 mL/min
- mean percentage of LSF dose excreted unchanged with urine [2]: 0.71 ± 0.13%
- Kp ([4]; male, Crl:CD-1, mouse, brain/serum, iv, 50 mg/kg): 0.345
- Kp ([4]; male, Crl:CD-1, mouse, gut/serum, iv, 50 mg/kg): 0.892
- clearance ([4]; male, Crl:CD-1, mouse, intravenous, 50 mg/kg): 5.43 mL/min
- concentration at 60 min ([4]; male, Crl:CD-1, mouse, iv, 50 mg/kg): < 1000 ng/mL
- Kp ([4]; male, Crl:CD-1, mouse, kidneys/serum, iv, 50 mg/kg): 0.777
- Kp ([4]; male, Crl:CD-1, mouse, liver/serum, iv, 50 mg/kg): 0.859
- Kp ([4]; male, Crl:CD-1, mouse, lungs/serum, iv, 50 mg/kg): 0.758
- Kp ([4]; male, Crl:CD-1, mouse, muscle/serum, iv, 50 mg/kg): 0.64
- clearance ([4]; male, Crl:CD-1, mouse, serum, iv, 50 mg/kg): 1.44 mL/min
- K M (LSF concentration at 50 % of the maximum rate of metabolism) [4, 10]: 1.777 µg/mL
- V max (maximum rate of metabolism) [4, 10]: 9.644 µg/min
- clearance [8]: 1280 mL/min
Compound: C[C@@H](O)CCCCn1c(=O)c2c(ncn2C)n(C)c1=O [LSF, (−)-R-1-(5-hydroxyhexyl)-3,7-dimethylxanthine]
- K M, formation of pentoxifylline from LSF, second (high K M) enzyme [3]: 158 µM
- V max, formation of pentoxifylline from LSF, second (high K M) enzyme [3]: 0.928 nmol/min/mg
- fraction unbound (fu) in human plasma ([5]; human plasma): 0.54
- blood to plasma LSF concentration ratio (CB/Cp) ([5]; human): 0.77
- K M, lisofylline diol formation, high K M enzyme [6, 11]: 4230 µM
- V max, lisofylline diol formation, high K M enzyme [6, 11]: 0.429 nmol/min/mg of protein
- K M, lisofylline diol formation, low K M enzyme [6, 12]: 23 µM
- V max, lisofylline diol formation, low K M enzyme [6, 12]: 0.0565 nmol/min/mg of protein
- maximum concentration (C max), observed ([7]; human subjects, oral 6 mg/kg): 226 ± 99.10 ng/mL
- time to C max, observed ([7]; human subjects, oral 6 mg/kg): 0.53 ± 0.26 h
- bioavailability ([7]; humans, oral): 5.9%
- first-order absorption rate constant (ka) ([9]; oral administration): 0.024 min⁻¹
- fraction of the dose absorbed following oral administration (F) ([9]; oral administration): 0.16
- bioavailability ([9]; oral): 16%
